Most compounds without a hit are left out; they make up all but 3.5% or so of the library.
MrgX1 antag: antagonists of human MrgX1 receptor, primary screen, HEK293 cells, Fluo-4 calcium flux; Mas-related G-protein coupled receptor member X1 (Homo sapiens), Q96LB2; BAM8-22 antagonism; stronger effect = lower value; B-score at 10 µM; 1.3% of 310,000 active; AID 588676, 2011;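 active = calcium-response B-score plate-corrected more than 3 library SD below zero, starting fluorescence within 5 deviations, no agonist response on first addition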;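 also: peak minus trough fluorescence over baseline after final BAM8-22 challenge near maximal dose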
Target sequence (Q96LB2 whole entry, looked up): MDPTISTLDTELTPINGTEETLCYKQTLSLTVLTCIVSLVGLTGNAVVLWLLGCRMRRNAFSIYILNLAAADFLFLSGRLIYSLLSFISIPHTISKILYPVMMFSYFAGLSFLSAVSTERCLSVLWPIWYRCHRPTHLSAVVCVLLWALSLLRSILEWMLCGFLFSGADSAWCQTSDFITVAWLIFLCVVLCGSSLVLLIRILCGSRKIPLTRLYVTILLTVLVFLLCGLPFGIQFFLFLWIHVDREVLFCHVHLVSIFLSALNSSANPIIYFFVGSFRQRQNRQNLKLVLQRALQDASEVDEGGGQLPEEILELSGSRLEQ
MrgX1 ag: agonists of human MrgX1 receptor, primary screen, HEK293 cells, Fluo-4 calcium flux; B-score at 10 µM; 0.44% of 310,000 active; Fluo-4 calcium fluorescence, agonist mode; stronger effect = higher value; AID 588627, 2011; Mas-related G-protein coupled receptor member X1 (Homo sapiens), Q96LB2;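 active = calcium response B-score plate-corrected fluorescence ratio at least 3 library SD, with starting fluorescence B-score inside 5 SD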
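Material: MrgX1-expressing HEK293 cells / Dosing: compound as first of three additions / Incubation: overnight seeding, then 1 h dark dye loading / Signal: Fluo-4 NW calcium fluorescence / Evaluation: B-scored fluorescence response ratio / Benchmarks: positive and negative control wells on each plate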
RGS4 inh: RGS4 inhibitors, primary screen, cell-based, HEK293 M3R inducible RGS4, calcium flux; Regulator of G-protein signaling 4 (Homo sapiens), P49798; Fluo-4 calcium flux; stronger effect = higher value; triggered by carbachol at its EC20; B-score at 10 µM; 0.45% of 310,000 active;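 active = B-score, a plate-corrected calcium signal, over three deviations above library mean, with baseline fluorescence within five deviations of library mean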;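 also: RGS4 expression induced by doxycycline in cells with stable M3 receptor; B-score is computed from the integrated fluorescence ratio over baseline after carbachol; higher B-score means a larger calcium signal and so more RGS4 inhibition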
Target sequence (P49798 whole entry, looked up): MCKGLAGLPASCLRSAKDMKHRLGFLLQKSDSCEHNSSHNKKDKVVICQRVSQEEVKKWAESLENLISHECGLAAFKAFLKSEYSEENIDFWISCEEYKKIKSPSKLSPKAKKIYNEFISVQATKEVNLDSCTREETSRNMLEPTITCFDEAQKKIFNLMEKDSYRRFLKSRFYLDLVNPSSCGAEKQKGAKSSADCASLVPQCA
RGS4 act: RGS4 potentiators or activators, primary screen, cell-based, HEK293 M3R inducible RGS4, calcium flux; carbachol calcium flux Fluo4; stronger effect = lower value; B-score at 10 µM; 0.92% of 310,000 active; AID 463111, 2010;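 active = B-score of the integrated calcium signal more than 4 SD below the library mean, with starting fluorescence not abnormally high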;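 also: negative B-score means reduced calcium response which marks RGS4 activation or potentiation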
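test system = HEK293 cells with stable M3R and inducible RGS4 | schedule = recording 10 s baseline at 1 Hz, 100 s post-agonist | technique = Fluo4-AM (2 µM) calcium-flux fluorescence, kinetic read | measure = Agonist-evoked peak-minus-minimum fluorescence over baseline, integrated ratio, B score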
MrgX1 PAM: positive allosteric modulators of MrgX1, primary screen, HEK293 cells, Fluo-4 calcium flux; FDSS; stronger effect = higher value; Mas-related G-protein coupled receptor member X1 (Homo sapiens), Q96LB2; 0.63% of 310,000 active; B-score at 10 µM;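 active = plate-corrected calcium response at least 3 library SD above typical, normal starting fluorescence, not activating the receptor alone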;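 also: compound read alongside a low EC10 to EC30 dose of BAM8-22 agonist; peak minus trough fluorescence over baseline measured at the second addition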
MrgX1 antag conf: MrgX1 receptor antagonists, duplicate retest, confirmation, HEK293 cells, Fluo-4 calcium flux; remaining BAM8-22 calcium response % of control (stronger effect = lower value), % at 10 µM; BAM8-22 calcium flux; stronger effect = lower value; 19% of 2,300 active; shares compounds with MrgX1 antag;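 active = remaining agonist calcium response no higher than 100% minus 3 SD of agonist-only control wells, with starting fluorescence near control levels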;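 also: agonist BAM8-22 given at a near maximal EC90 to ECmax level; peak minus minimum fluorescence divided by baseline after agonist addition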
HEK293 Ca flux: nonspecific calcium signal in parental HEK293, confirmation, counter-screen for MrgX1 antagonist project, parental HEK293 cells, Fluo-4 calcium flux; fluorescence ratio F(max-min)/F0 at 10 µM; 2% of 4,000 active; shares compounds with MrgX1 antag; Fluo-4 calcium fluorescence, FDSS;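 active = duplicate-averaged calcium fluorescence ratio at least three times the standard deviation of buffer wells, a nonspecific response in parental cells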
HEK293 Ca counter: calcium response in parental HEK293 cells, primary screen, counter-screen for MrgX1 allosteric activator project, cell-based, Fluo-4 calcium flux, duplicate; shares compounds with MrgX1 antag; Fluo-4 fluorescence ratio; stronger effect = higher value; fluorescence ratio F(max-min)/F0 at 10 µM; 0.4% of 4,000 active;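 active = calcium fluorescence ratio, averaged over duplicates, at least 3 SD of the buffer-well ratio, meaning a nonspecific response in receptor-free cells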;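 also: untransfected parental HEK293 lacking MrgX1 used as counterscreen for MrgX1 allosteric activators; fluorescence change taken during the second addition on a kinetic imager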
HEK293 Ca cntr2: calcium response in parental HEK293 cells, primary screen, counter-screen for MrgX1 agonist project, cell-based, Fluo-4 calcium flux, duplicate, agonist mode. AID 624115, 2012. 8.7% of 4,000 active. fluorescence ratio F(max-min)/F0 at 10 µM. Fluo-4 calcium fluorescence (FDSS); stronger effect = higher value. shares compounds with MrgX1 antag;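 active = calcium fluorescence ratio at least three times the spread of buffer wells, meaning a non-specific response in parental cells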
Hits are given with their value.

How did CC1Sc2ccc(S(=O)(=O)CCC(=O)Nc3ccc(C(C)C)cc3)cc2NC1=O (stereo unspecified) do in these assays?
MrgX1 antag: inactive; MrgX1 ag: inactive; RGS4 inh: inactive; RGS4 act: inactive; MrgX1 PAM: inactive

What do the screens show for `Cc1cc(C)cc(N(C(=O)c2cccs2)C2C=CS(=O)(=O)C2)c1` (stereo unspecified)?
MrgX1 antag: inactive; MrgX1 ag: inactive; RGS4 inh: inactive; RGS4 act: inactive; MrgX1 PAM: inactive

How did COc1ccc(C(=O)NC2CCN(C(=S)Nc3ccc(C)cc3)CC2)cc1 do in these assays?
MrgX1 antag: -4.75; MrgX1 ag: inactive; RGS4 inh: inactive; RGS4 act: inactive; MrgX1 PAM: inactive; MrgX1 antag conf: inactive; HEK293 Ca flux: inactive; HEK293 Ca counter: inactive; HEK293 Ca cntr2: inactive

Results for O=C(O)c1ccc(Cl)c(S(=O)(=O)Nc2ccccc2C(=O)Nc2ccc(Cl)cc2)c1 ?
MrgX1 antag: inactive; MrgX1 ag: inactive; RGS4 inh: inactive; RGS4 act: inactive; MrgX1 PAM: inactive

How did C=CCn1c(C(C)C)nc2ccccc21 do in these assays?
MrgX1 antag: -6.72; MrgX1 ag: inactive; RGS4 inh: inactive; RGS4 act: inactive; MrgX1 PAM: inactive; MrgX1 antag conf: inactive; HEK293 Ca flux: inactive; HEK293 Ca counter: inactive; HEK293 Ca cntr2: inactive

Results for Cc1nnc(NC(=O)c2ccc(S(=O)(=O)N3CCCCCC3)cc2)o1 ?
MrgX1 antag: -12; MrgX1 ag: inactive; RGS4 inh: inactive; RGS4 act: inactive; MrgX1 PAM: inactive; MrgX1 antag conf: inactive; HEK293 Ca flux: inactive; HEK293 Ca counter: inactive; HEK293 Ca cntr2: inactive

How did O=S(=O)(NCC1CCCO1)c1ccccc1F (stereo unspecified) do in these assays?
MrgX1 antag: inactive; MrgX1 ag: inactive; RGS4 inh: inactive; RGS4 act: inactive; MrgX1 PAM: inactive

What do the screens show for `CCCC(=O)Nc1ccccc1N1CCN(C(=O)C(C)C)CC1`?
MrgX1 antag: -5.16; MrgX1 ag: inactive; RGS4 inh: inactive; RGS4 act: inactive; MrgX1 PAM: inactive; MrgX1 antag conf: inactive; HEK293 Ca flux: inactive; HEK293 Ca counter: inactive; HEK293 Ca cntr2: inactive

How did N#CCSc1ncnc2ccccc12 do in these assays?
MrgX1 antag: inactive; MrgX1 ag: inactive; RGS4 inh: inactive; RGS4 act: inactive; MrgX1 PAM: inactive

How did CCc1ccc(NC(=O)c2cnc(N3CCN(c4ccccn4)CC3)c3ccccc23)cc1 do in these assays?
MrgX1 antag: -7.1; MrgX1 ag: inactive; RGS4 inh: inactive; RGS4 act: -7.2; MrgX1 PAM: inactive; MrgX1 antag conf: 60%; HEK293 Ca flux: inactive; HEK293 Ca counter: inactive; HEK293 Ca cntr2: inactive

How did CCCCC1=CC2=C(c3ccco3)C(=O)C(C)(OC(=O)c3ccc(OC)cc3)C(=O)C2=CN1Cc1ccc2c(c1)OCO2 (stereo unspecified) do in these assays?
MrgX1 antag: inactive; MrgX1 ag: inactive; RGS4 inh: inactive; RGS4 act: inactive; MrgX1 PAM: inactive
